From the RNAGym collection of RNA variant scans (doi:10.1126/science.aae0568)
Variants at the floor of the assay were thinned out.

B1: tRNA (parent)
chain: GUUCCGUUGGCGUAAUGGUAACGCGUCUCCCUCCUAAGGAGAAGACUGCGGGUUCGAGUCCCGUACGGAACG

Variants of: B1
Test: yeast fitness relative to wild type (ratio to wild type); higher = fitter; tRNA-Arg(CCU), competitive growth, 37 C, YPD
Outline: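 A pool of Saccharomyces cerevisiae strains, each with a tRNA-Arg(CCU) gene variant at the native genomic locus, was competed in YPD at 37°C for 24 hours across six parallel replicates. The variants had been chemically synthesised at a 3% per-site mutation rate over 69 sites, and gene amplicons before and after competition were read by 100-nucleotide paired-end sequencing. Darwinian fitness relative to wild type rested on changes in genotype frequencies. Genotypes required ≥ 100 starting reads, and estimates < 0.5 were set to 0.5.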

| Variant | yeast fitness |
| --- | --- |
| C22U C33G A65G | ≤ 0.5 |
| C22U C27G A37G A42C | ≤ 0.5 |
| G23C C31G G50A | ≤ 0.5 |
| C22U U35C C55A A65G C66U | ≤ 0.5 |
| G23A C27U A37U C60U C61A | ≤ 0.5 |
| C22U C24U U26A U47C | ≤ 0.5 |
| C22U G58C A65C | ≤ 0.5 |
| C22U A42U G51C | 0.647 |
| G23C C30G A37U A45C C46G | ≤ 0.5 |
| G23A G48C C55G | ≤ 0.5 |
| G23A A36G C55G A69U | 0.567 |
| G23C C24A G38A C62A A69G | ≤ 0.5 |
| G23A A70U | 0.854 |
| G23A A70G | 0.689 |
| G23C C27G C31G | 0.608 |
| C22U G52C U54C | ≤ 0.5 |
| C22U G48C | 0.863 |
| C22U C31U U47G | ≤ 0.5 |
| C22U U32G C34U A40G | 0.62 |
| C22U C31A | 0.762 |
| G23A C61A A70U | ≤ 0.5 |

| Variant | yeast fitness |
| --- | --- |
| C22U G23A A70C | ≤ 0.5 |
| C22U C30A C49A C55A C62U C66U | 0.667 |
| C22U G50U G63A | ≤ 0.5 |
| C22U G51C C61G A70C | 0.514 |
| G23C C24U A57C G63A C66G | ≤ 0.5 |
| C22U C31G A43U C60A | ≤ 0.5 |
| C22U U54C G67A | ≤ 0.5 |
| G23A C29A C61U | ≤ 0.5 |
| G23C A40C | 0.666 |
| C22U C46G A65G | ≤ 0.5 |
| G23C C27A A57U | ≤ 0.5 |
| C22U G23A G48A A65U | ≤ 0.5 |
| G23A G58C A70C | 0.582 |
| C22U A40G G63C | 0.531 |
| G23A U53G | ≤ 0.5 |
| C22U C66U A69C | 0.593 |
| G23A U47A U64A | ≤ 0.5 |
| C22U C31G G51A | 0.563 |
| C22U C55U A65G | ≤ 0.5 |
| G23C A36U U53C | 0.553 |
| C22U A43U C55G | 0.595 |

| Variant | yeast fitness |
| --- | --- |
| G23A C30U C62A | 0.561 |
| C22U U64C C66U | 0.7 |
| C22U U32G C34U G38U A40G C55G A70U | ≤ 0.5 |
| G23C A37C A45G C49G | 0.671 |
| G23C C24G C34G C46U U54G | ≤ 0.5 |
| G23C A42G | 0.575 |
| C22U G25A U32A A36C A70G | ≤ 0.5 |
| C22U U35C A37C | ≤ 0.5 |
| C22U U32A C46G G52C | ≤ 0.5 |
| G23C C24G C34U G39A A45C | ≤ 0.5 |
| G23C C24A C30G A40U U47A G51C | 0.506 |
| G23C A65G C66A | ≤ 0.5 |
| G23C | 0.653 |
| G23A | 0.741 |
| C22U C34G A36U A65C | 0.573 |
| G23C C34G C55G | ≤ 0.5 |
| C22U C27U C33G G44C A65U | 0.574 |
| C22U C24U A45G G56C | ≤ 0.5 |
| C22U G68C | 0.717 |
| C22U G68A | 0.852 |
| C22U G25C U28C A36G G51A | ≤ 0.5 |

| Variant | yeast fitness |
| --- | --- |
| C22U A45U G52C A57U | ≤ 0.5 |
| C22U C30U C33U A45C | 0.548 |
| G23A C29G G52C | ≤ 0.5 |
| C22U C30U A37G G48C C55G | ≤ 0.5 |
| G23C C24A U32C A65U G68A | ≤ 0.5 |
| G23C A42U A43G A65U | ≤ 0.5 |
| C22U G38A G68A | 0.584 |
| C22U C33U G51A | ≤ 0.5 |
| G23A A36U G39C C66U | ≤ 0.5 |
| C22U G25A G50A A69U | ≤ 0.5 |
| G23C C30G A37U C62U A65U | ≤ 0.5 |
| C22U U32C G48C A57G G68C | ≤ 0.5 |
| G23C C31A C49G C55A | 0.534 |
| C22U A57U | 0.617 |
| C22U A57G | 0.775 |
| C22U A57C | 0.661 |
| G23A A37U C49G C55G | 0.556 |
| G23A C31U C33G A65G | ≤ 0.5 |
| G23A C30U A37C A57C | ≤ 0.5 |
| G23C C33A G50C G58C A70G | 0.548 |
| C22U G25A C31A | 0.728 |
